From ChEMBL document CHEMBL2203145, “Synthesis and structure-activity relationships of tri-substituted thiazoles as RAGE antagonists for the treatment of Alzheimer's disease” (Bioorg Med Chem Lett, 2012)

What was measured:
[1] = target: T1, Advanced glycosylation end product-specific receptor (Homo sapiens, UniProt Q15109); experiment: Antagonist activity at human biotinylated RAGE assessed as inhibition of amyloid beta binding at 10 uM after 60 mins by ELISA
Summary of the method: (§1)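 Biotinylated protein with Aβ in BSA-containing buffer incubated on a streptavidin-coated plate for 60 min at ambient temperature, then washed with TBS-T. Bound Aβ detected with HRP-conjugated 4G8 antibody (1:1000, TBS-T with 2.5% BSA) for 60 min at ambient temperature. Developed with TMB, stopped with sulfuric acid, absorbance read at 450 nm.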

[2] = target: T1, Advanced glycosylation end product-specific receptor; experiment: Antagonist activity at human biotinylated RAGE assessed as inhibition of amyloid beta binding after 60 mins by ELISA; summary of the method: as §1
[3] = target: Advanced glycosylation end product-specific receptor (Mus musculus) (UniProt Q62151); experiment: Antagonist activity at RAGE overexpressed in mouse bEND.3 cells assessed as inhibition of FITC-amyloid beta 42 transport across blood-brain barrier at 10 uM by fluorescence assay; format: functional, cell-based
Advanced glycosylation end product-specific receptor (Mus musculus), sequence (Q62151 whole entry): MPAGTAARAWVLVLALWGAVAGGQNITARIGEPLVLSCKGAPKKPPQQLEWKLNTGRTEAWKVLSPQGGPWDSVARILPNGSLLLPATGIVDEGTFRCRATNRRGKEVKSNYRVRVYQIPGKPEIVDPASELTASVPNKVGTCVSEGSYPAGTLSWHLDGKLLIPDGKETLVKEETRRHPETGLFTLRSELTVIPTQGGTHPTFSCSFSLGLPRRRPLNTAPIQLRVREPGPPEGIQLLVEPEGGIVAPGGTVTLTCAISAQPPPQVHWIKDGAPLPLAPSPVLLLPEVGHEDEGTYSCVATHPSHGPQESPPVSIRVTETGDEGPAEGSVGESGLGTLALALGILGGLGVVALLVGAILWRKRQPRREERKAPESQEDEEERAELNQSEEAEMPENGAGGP
Summary of the method: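 RAGE-overexpressing bEND.3 cells grown 3–4 days to confluence on inserts to form a tight-junction barrier; TEER taken as resistance minus blank-insert resistance, times insert area. Aβ transport across the monolayer measured with compound at 10 µM; reported as % inhibition.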

[4] = target: T1, Advanced glycosylation end product-specific receptor; experiment: Antagonist activity at RAGE transfected in CHO cells assessed as inhibition of amyloid beta 42-induced NFkappaB activation at 1 uM after 18 hrs by luciferase reporter gene assay; format: functional, cell-based
Summary of the method: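 CHO-NF-κB-luciferase cells at 20,000 cells/well in Opti-MEM, incubated overnight, then treated with compound (1 µM) for 18 h at 37 °C with or without 5 µM Aβ42. Cells lysed in passive lysis buffer, lysate mixed with luciferase substrate, relative light units read on a luminometer.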

T1 sequence (Q15109 whole entry): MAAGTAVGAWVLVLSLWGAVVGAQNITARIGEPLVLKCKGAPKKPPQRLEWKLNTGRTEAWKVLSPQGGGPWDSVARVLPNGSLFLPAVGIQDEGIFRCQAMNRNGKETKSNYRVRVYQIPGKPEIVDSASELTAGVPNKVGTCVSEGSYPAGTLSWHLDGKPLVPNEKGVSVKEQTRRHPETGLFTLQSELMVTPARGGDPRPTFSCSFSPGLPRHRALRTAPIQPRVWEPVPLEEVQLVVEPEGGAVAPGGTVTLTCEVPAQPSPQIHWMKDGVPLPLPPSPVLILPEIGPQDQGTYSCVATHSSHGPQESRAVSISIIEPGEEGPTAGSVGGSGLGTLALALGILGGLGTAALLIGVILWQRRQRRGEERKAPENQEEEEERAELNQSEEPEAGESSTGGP

Compound	inhibition [1] [%]	IC50 [2] [nM]	inhibition [3] [%]	inhibition [4] [%]
CCCCc1nc(-c2ccc(OCCCN(CC)CC)cc2)sc1-c1ccc(Oc2ccc(Cl)cc2)cc1	49.6			
CCCCc1sc(-c2ccc(Oc3ccc(Cl)cc3)cc2)nc1-c1ccc(O)cc1	0.2			
CCCCc1sc(Nc2ccc(OCCCN(CC)CC)cc2)nc1-c1ccc(Oc2ccc(Cl)cc2)cc1	60.9	550		
CCCCc1sc(-c2ccc(Oc3ccc(Cl)cc3)cc2)nc1-c1ccc(OCCCN(CC)CC)cc1	57	1120	71.7	
CCCCc1nc(-c2ccc(Oc3ccc(Cl)cc3)cc2)sc1-c1ccc(OCCCN(CC)CC)cc1	57.1	2010	63.5	10.3
CCCCc1sc(-c2ccc(OCCCN(CC)CC)cc2)nc1-c1ccc(Oc2ccc(Cl)cc2)cc1	58.9	1720	73.3	
CCCCc1sc(NC(=O)c2ccc(OCCCN(CC)CC)cc2)nc1-c1ccc(Oc2ccc(Cl)cc2)cc1	60.2	5590		
CCCCc1sc(C(=O)Nc2ccc(OCCCN(CC)CC)cc2)nc1-c1ccc(Oc2ccc(Cl)cc2)cc1	48.1			
CCCCc1nc(-c2ccc(OCC3CCCN(CC)C3)cc2)sc1-c1ccc(Oc2ccc(Cl)cc2)cc1 (stereo unspecified)	47.7			
CCCCc1sc(-c2ccc(OCCCN(C)C)cc2)nc1-c1ccc(Oc2ccc(Cl)cc2)cc1	46.2			
CCCCc1sc(-c2ccc(Oc3ccc(Cl)cc3)cc2)nc1-c1ccc(OCc2ccccc2)cc1	2.4			
CCCCc1nc(-c2ccc(Oc3ccc(Cl)cc3)cc2)sc1-c1ccc(OCC2CCCN(CC)C2)cc1 (stereo unspecified)	53.9	1140	61.5	4.9
CCCCc1sc(-c2ccc(OCCN(CC)CC)cc2)nc1-c1ccc(Oc2ccc(Cl)cc2)cc1	55.1	1580		11.3

More lines, now with the values ahead:

inhibition [1] [%]	IC50 [2] [nM]	inhibition [3] [%]	inhibition [4] [%]	Compound
40.6				CCCCc1sc(-c2ccc(OCCCN3CCOCC3)cc2)nc1-c1ccc(Oc2ccc(Cl)cc2)cc1
58	660	77.5	3	CCCCc1sc(-c2ccc(OCC3CCCN(CC)C3)cc2)nc1-c1ccc(Oc2ccc(Cl)cc2)cc1 (stereo unspecified)
51.8	3180	66.6	2.1	CCCCc1sc(-c2ccc(OCCN(C)C)cc2)nc1-c1ccc(Oc2ccc(Cl)cc2)cc1
47.8				CCCCc1sc(-c2ccc(OCCCN3CCCC3)cc2)nc1-c1ccc(Oc2ccc(Cl)cc2)cc1
59.2	1240	64.3	3.1	CCCCc1sc(-c2ccc(OCCCN3CCN(C)CC3)cc2)nc1-c1ccc(Oc2ccc(Cl)cc2)cc1
60.1	1040	55.3	13.5	CCCCc1sc(-c2ccc(OCCN3CCCCC3)cc2)nc1-c1ccc(Oc2ccc(Cl)cc2)cc1
64.2	910	39.5	2.5	CCCCc1sc(-c2ccc(OCCN3CCCC3)cc2)nc1-c1ccc(Oc2ccc(Cl)cc2)cc1
54.7	1210	68.6	17.2	CCCCc1sc(-c2ccc(OCCN3CCN(C)CC3)cc2)nc1-c1ccc(Oc2ccc(Cl)cc2)cc1
55.9	1910	68.3		CCCCc1sc(-c2ccc(Oc3ccc(Cl)cc3)cc2)nc1-c1ccc(OCC2CCCN(CC)C2)cc1 (stereo unspecified)
59.2	1840	64.3	11.7	CCCCc1sc(-c2ccc(OCCCN3CCCCC3)cc2)nc1-c1ccc(Oc2ccc(Cl)cc2)cc1
22.9				CCCCc1sc(-c2ccc(OCCN3CCOCC3)cc2)nc1-c1ccc(Oc2ccc(Cl)cc2)cc1
